PMC5207485 (Bioorganic & medicinal chemistry, 2016)
pKi: −log10 of the molar value. Read-outs that look alike come from different tables or passages of the source.

Experiments:
[1] = PET scan of [18F]ALS-I-41 in a cynomolgus macaque, IV bolus; type: in vivo, cynomolgus macaque (Macaca fascicularis)
How it was run: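 Single male cynomolgus macaque (8.1 kg), Telazol 3 mg/kg IM, then intubated and ventilated on 1–2% isoflurane in oxygen with continuous vital monitoring. 5 mCi of the [18F]tracer given IV, then brain PET for 2 h, co-registered to the animal's MRI. Summed frames at 9–26 min and 90–120 min post-injection were used to assess distribution.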

[2] = PET imaging of [18F]ALS-I-41 in Sprague-Dawley rats; type: in vivo; conditions: rat PET
How it was run: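 Female Sprague-Dawley rats (200–330 g), isoflurane induction 4–5% and maintenance 1–2% in oxygen, vitals and temperature monitored. [18F]tracer was given IM at 340–390 μCi in 100 μl above the knee, with scanning from 15 min post-injection, or as a 30 min tail-vein infusion of 250–310 μCi in 10% ethanol/saline by syringe pump. 2 h PET with Co-57 attenuation correction; time-activity curves for whole brain, arm muscle and skull.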

[3] = titi monkey models; cited from earlier work
[4] = macaque, IN nasal spray, maximum of 5 IU/kg OT; cited from earlier work
[5] = IN 24 IU OT, 75 minutes post administration, baseline 20 pg/ml; cited from earlier work
[6] = CSF OT levels after IV and IN nasal spray OT, maximum 5 IU/kg; type: in vivo; conditions: macaque, maximum of 5 IU/kg OT, same calculation from data of ref 38
[7] = rhesus macaque, intravenous dose; cited from earlier work
human OXTR = conditions: displacing [^3H]OT at a concentration of 2 nM; cited from earlier work
[8] = CSF concentration of ALS-I-41 after IN or IM administration; type: in vivo, rhesus macaque; conditions: for Time Max: macaque CSF; for Ave Max in CSF / Time CSF Max: male rhesus
How it was run: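 Four male rhesus macaques (5 yr, 9–13 kg) under IM Telazol (4–5 mg/kg) with IV propofol drip (10 mg/kg/hr). Test compound in propylene glycol, given IN by face-mask pediatric nebulizer over 8 min (dose from nebulizer residue) or IM 6.15 mg into the inner thigh. Lumbar CSF was analysed unprocessed by LC-MS/MS in duplicate (C18, 70:30:0.1 water/methanol/formic acid). Detection limit ~1 pg/ml; blood-contaminated samples excluded.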

[9] = Plasma concentration of ALS-I-41 after IN or IM administration; type: in vivo, rhesus macaque; conditions: for Time Plasma Max: male rhesus
[10] = aerosolized IN high dose, ave dose 7690 μg
[11] = aerosolized IN low dose, ave dose 202 μg
[12] = rhesus, IN 7.5 mg target dose vs low dose

Compound: CS(=O)(=O)N1CCC(Oc2ccc(CC(=O)N3CCC(N4C(=O)CCc5ccccc54)CC3)c(OCC[18F])c2)CC1 [[^18F]ALS-I-41]
- time at which distribution of the tracer throughout the entire brain peaked ([1]; cynomolgus macaque, 5 mCi IV bolus): 15 to 30 min
- brain uptake versus neck muscle tissue (TAC) ([1]; cynomolgus macaque, 5 mCi IV, 2 hour scan): only a fraction of the dose reaches the brain
- tracer remaining in the thalamic region at the end of the scan ([1]; cynomolgus macaque, 2 hour scan): very little remained
- bone uptake ([1]; monkey model (macaque PET scan)): no significant bone uptake detected
- metabolism suggested by rapid uptake in the bone [2]: rapidly metabolized on first pass
- brain penetration [3]: no significant brain penetration

Compound: oxytocin [OT]
- change of CSF OT [4]: no significant change
- OT levels in human CSF post administration [5]: 30 pg/mL
- maximum reported CSF OT increase [6]: ~22 pM

Compound: Cc1ccccc1N1CCN(S(=O)(=O)CC23CCC(CC2NC(=O)C(N)CCS(C)(=O)=O)C3(C)C)CC1 [L-368,899]
- time remaining in the CSF post injection [7]: over 250 minutes

Compound: CS(=O)(=O)N1CCC(Oc2ccc(CC(=O)N3CCC(N4C(=O)CCc5ccccc54)CC3)c(OCCF)c2)CC1 [ALS-I-41]
- pKi (human OXTR): 7.80
- Time Max ([8]; IM 6.15 mg): 120 m
- Time Max ([8]; IN 7.69 mg): 60 m
- time retained within the brain ([8]; macaque, after IN or IM administration): over 2 hours
- Ave Max in CSF ([8]; IM, dose 6150 μg): 478 pg/mL
- Time CSF Max ([8]; IM, dose 6150 μg): 120 m
- Ave Max in CSF [8, 10]: 97.2 pg/mL
- Time CSF Max [8, 10]: 60 m
- Ave Max in CSF [8, 11]: 7.36 pg/mL
- Time CSF Max [8, 11]: 120 m
- brain penetration ([8]; rhesus macaque, via CSF extraction and PET imaging): mild brain penetrant
- increase in CSF concentration, high dose IN in comparison to low dose IN [8, 12]: 14 fold
- Time Plasma Max ([9]; IM, dose 6150 μg): 60 m
- Time Plasma Max [9, 10]: 15 m
- Time Plasma Max [9, 11]: 5 m
- increase in plasma concentrations, high dose IN in comparison to low dose IN [9, 12]: 150 fold
